Reference: ChEMBL document CHEMBL1140903, “Reactions of functionalized sulfonamides: application to lowering the lipophilicity of cytosolic phospholipase A2alpha inhibitors” (J Med Chem, 2009)

How the values were obtained:
MC9 [1] = experiment: Inhibition of arachidonic acid-induced PGF2-alpha release in mouse MC9 cells at 1.0 uM
MC9 [2] = experiment: Inhibition of IgE-specific antigen-induced PGF2alpha release in mouse MC9 cells at 0.11 uM
Blood = experiment: Inhibition of A23187-induced TBX2 release in Sprague-Dawley rat whole blood; type: functional, tissue-based
Method in brief: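 Rat whole blood is stimulated with calcium ionophore A23187, and thromboxane B2 is the read-out (cPLA2α- and COX-1-dependent). IC50 is taken from at least two runs, each run the mean of triplicate assays.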

[3] = target: T1, Cytosolic phospholipase A2 (Homo sapiens, UniProt P47712); experiment: Inhibition of human cytosolic PLA2alpha by GLU micelle assay
T1 sequence (P47712 whole entry): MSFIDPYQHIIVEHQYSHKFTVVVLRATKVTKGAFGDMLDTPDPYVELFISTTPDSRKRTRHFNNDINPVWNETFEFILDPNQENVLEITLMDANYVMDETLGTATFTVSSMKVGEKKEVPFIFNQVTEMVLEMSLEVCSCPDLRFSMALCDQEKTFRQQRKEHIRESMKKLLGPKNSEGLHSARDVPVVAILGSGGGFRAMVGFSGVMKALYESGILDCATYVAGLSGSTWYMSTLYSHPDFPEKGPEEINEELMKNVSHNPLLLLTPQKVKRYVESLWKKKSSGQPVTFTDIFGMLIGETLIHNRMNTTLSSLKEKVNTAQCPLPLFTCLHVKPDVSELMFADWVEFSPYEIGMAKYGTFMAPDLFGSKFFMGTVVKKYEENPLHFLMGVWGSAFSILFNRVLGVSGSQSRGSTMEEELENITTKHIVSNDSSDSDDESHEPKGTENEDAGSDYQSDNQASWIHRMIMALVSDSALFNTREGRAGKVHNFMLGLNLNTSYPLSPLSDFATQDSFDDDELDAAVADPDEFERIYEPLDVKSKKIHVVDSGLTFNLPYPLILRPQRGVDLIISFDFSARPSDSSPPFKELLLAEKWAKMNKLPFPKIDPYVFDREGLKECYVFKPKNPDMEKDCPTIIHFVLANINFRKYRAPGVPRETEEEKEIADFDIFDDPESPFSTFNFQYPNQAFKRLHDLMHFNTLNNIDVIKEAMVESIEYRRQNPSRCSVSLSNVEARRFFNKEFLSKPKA
Method in brief: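 Purified human cPLA2α with the substrate 7-hydroxycoumarinyl-γ-linolenate (GLU), presented in micelles containing a high concentration of detergent and lipid. IC50 is taken from at least two runs, each run the mean of duplicate assays.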

Rattus norvegicus [4] = experiment: Plasma concentration in carrageenan-induced paw edema Sprague-Dawley rat model at 15 mg/kg, iv; type: ADME, organism-based; parameters: dose 15 mg/kg, route intravenous; settings: in vivo
Method in brief: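 Plasma concentration is measured in end-bleed samples taken 3 h after iv dosing in 50/50 PEG/DMSO in the carrageenan paw edema model. Values are means from five animals.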

Rattus norvegicus [5] = experiment: Antiinflammatory activity against carrageenan-induced paw edema in Sprague-Dawley rat at 15 mg/kg, iv; type: functional
Method in brief: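 Rat carrageenan paw edema after iv dosing in 50/50 PEG/DMSO, with paw swelling assessed 3 h after dosing. Groups of 10 animals; naproxen was used to define maximal % inhibition.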

MC9 [6] = experiment: Inhibition of IgE-specific antigen-induced LBT4 release in mouse MC9 cells at 0.11 uM
MC9 [7] = experiment: Inhibition of arachidonic acid-induced PGF2-alpha release in mouse MC9 cells at 0.5 uM
MC9 [8] = experiment: Inhibition of IgE-specific antigen-induced LBT4 release in mouse MC9 cells at 0.5 uM
MC9 [9] = experiment: Inhibition of IgE-specific antigen-induced PGF2alpha release in mouse MC9 cells at 0.5 uM
MC9 [10] = experiment: Inhibition of IgE-specific antigen-induced PGF2-alpha release in mouse MC9 cells at 0.037 uM
MC9 [11] = experiment: Inhibition of IgE-specific antigen-induced LBT4 release in mouse MC9 cells at 0.037 uM

Structure (SMILES) | IC50 (Blood) [µM] | IC50 [3] [µM] | also measured
CC1CCC(C)N1CCS(=O)(=O)NCCc1c(CCOc2ccc(C(=O)O)cc2)c2cc(Cl)ccc2n1C(c1ccccc1)c1ccccc1 (configuration not stated) | 0.074 | 0.13 | inhibition at 1 µM (MC9 [1]): -2%; inhibition at 0.11 µM (MC9 [2]): 69%; concentration (Rattus norvegicus [4]): 232 nM; inhibition in vivo at 15 mg/kg (Rattus norvegicus [5]): 37%; inhibition at 0.11 µM (MC9 [6]): 80%
CS(=O)(=O)CS(=O)(=O)NCCc1c(CCOc2ccc(C(=O)O)cc2)c2cc(Cl)ccc2n1C(c1ccccc1)c1ccccc1 | 0.48 | 0.15 | inhibition at 0.5 µM (MC9 [7]): -47%; inhibition at 0.5 µM (MC9 [8]): 100%; inhibition at 0.5 µM (MC9 [9]): 100%
CC1CCCCN1CCS(=O)(=O)NCCc1c(CCOc2ccc(C(=O)O)cc2)c2cc(Cl)ccc2n1C(c1ccccc1)c1ccccc1 (configuration not stated) | 0.057 | 0.12 | inhibition at 1 µM (MC9 [1]): 14%; inhibition at 0.037 µM (MC9 [10]): 45%; inhibition at 0.037 µM (MC9 [11]): 62%
C[C@@H]1CCC[C@H](C)N1CCS(=O)(=O)NCCc1c(CCOc2ccc(C(=O)O)cc2)c2cc(Cl)ccc2n1C(c1ccccc1)c1ccccc1 | 0.1 | 0.25 | 
O=C(O)c1ccc(OCCc2c(CCNS(=O)(=O)CSc3ccccc3Cl)n(C(c3ccccc3)c3ccccc3)c3ccc(Cl)cc23)cc1 | 0.09 | 0.15 | 
O=C(O)c1ccc(OCCc2c(CCNS(=O)(=O)CCN3CCSCC3)n(C(c3ccccc3)c3ccccc3)c3ccc(Cl)cc23)cc1 | 0.18 |  | inhibition at 1 µM (MC9 [1]): 6%; inhibition at 0.11 µM (MC9 [2]): 66%; concentration (Rattus norvegicus [4]): 270 nM; inhibition in vivo at 15 mg/kg (Rattus norvegicus [5]): 27.9%; inhibition at 0.11 µM (MC9 [6]): 76%
Cc1ccn(CCS(=O)(=O)NCCc2c(CCOc3ccc(C(=O)O)cc3)c3cc(Cl)ccc3n2C(c2ccccc2)c2ccccc2)n1 | 0.2 | 0.51 | 
O=C(O)c1ccc(OCCc2c(CCNS(=O)(=O)C[S+]([O-])c3ccc(Cl)c(Cl)c3)n(C(c3ccccc3)c3ccccc3)c3ccc(Cl)cc23)cc1 (configuration not stated) | 0.56 | 0.18 | inhibition at 1 µM (MC9 [1]): 1.4%; inhibition at 0.11 µM (MC9 [2]): 45%; inhibition at 0.11 µM (MC9 [6]): 55%
O=C(O)c1ccc(OCCc2c(CCNS(=O)(=O)CCN3CC4CC3CO4)n(C(c3ccccc3)c3ccccc3)c3ccc(Cl)cc23)cc1 (configuration not stated) | 0.4 | 0.25 | 
CCN(CC)Cc1ccccc1CS(=O)(=O)NCCc1c(CCCc2ccc(C(=O)O)cc2)c2cc(Cl)ccc2n1C(c1ccccc1)c1ccccc1 | 0.037 | 0.03 | 
COC[C@@H]1CCCN1CCS(=O)(=O)NCCc1c(CCOc2ccc(C(=O)O)cc2)c2cc(Cl)ccc2n1C(c1ccccc1)c1ccccc1 | 0.33 | 0.25 | 
Cc1cc(C)n(CCS(=O)(=O)NCCc2c(CCCc3ccc(C(=O)O)cc3)c3cc(Cl)ccc3n2C(c2ccccc2)c2ccccc2)n1 | 0.11 | 0.3 | 
Cc1ccccc1SCS(=O)(=O)NCCc1c(CCOc2ccc(C(=O)O)cc2)c2cc(Cl)ccc2n1C(c1ccccc1)c1ccccc1 | 0.08 | 0.15 | 
CN1CCN(Cc2ccccc2CS(=O)(=O)NCCc2c(CCCc3ccc(C(=O)O)cc3)c3cc(Cl)ccc3n2C(c2ccccc2)c2ccccc2)CC1 | 0.08 | 0.02 | 
CC1CCN(CCS(=O)(=O)NCCc2c(CCOc3ccc(C(=O)O)cc3)c3cc(Cl)ccc3n2C(c2ccccc2)c2ccccc2)CC1 | 0.2 | 0.22 | 
Cc1cc(C)n(CCS(=O)(=O)NCCc2c(CCOc3ccc(C(=O)O)cc3)c3cc(Cl)ccc3n2C(c2ccccc2)c2ccccc2)n1 | 0.16 | 0.45 | inhibition at 1 µM (MC9 [1]): 5%; inhibition at 0.11 µM (MC9 [2]): 83%; inhibition at 0.11 µM (MC9 [6]): 89%
Cc1ccccc1CS(=O)(=O)NCCc1c(CCCc2ccc(C(=O)O)cc2)c2cc(Cl)ccc2n1C(c1ccccc1)c1ccccc1 | 0.025 | 0.026 | 
O=C(O)c1ccc(OCCc2c(CCNS(=O)(=O)CSc3ccccc3)n(C(c3ccccc3)c3ccccc3)c3ccc(Cl)cc23)cc1 | 0.075 | 0.19 | 

Structure (SMILES) | IC50 (Blood) [µM] | IC50 [3] [µM] | also measured
Cc1cnn(CCS(=O)(=O)NCCc2c(CCOc3ccc(C(=O)O)cc3)c3cc(Cl)ccc3n2C(c2ccccc2)c2ccccc2)c1 | 0.28 | 0.76 | 
CC1CCCN1CCS(=O)(=O)NCCc1c(CCOc2ccc(C(=O)O)cc2)c2cc(Cl)ccc2n1C(c1ccccc1)c1ccccc1 (configuration not stated) | 0.077 | 0.22 | 
CC1CCCN(CCS(=O)(=O)NCCc2c(CCOc3ccc(C(=O)O)cc3)c3cc(Cl)ccc3n2C(c2ccccc2)c2ccccc2)C1 (configuration not stated) | 0.2 | 0.35 | 
O=C(O)c1ccc(CCCc2c(CCNS(=O)(=O)Cc3ccccc3CN3CCNCC3)n(C(c3ccccc3)c3ccccc3)c3ccc(Cl)cc23)cc1 | 0.17 | 0.013 | 
O=C(O)c1ccc(OCCc2c(CCNS(=O)(=O)CCN3CCC(O)CC3)n(C(c3ccccc3)c3ccccc3)c3ccc(Cl)cc23)cc1 | 1.3 | 0.35 | 
O=C(O)c1ccc(CCCc2c(CCNS(=O)(=O)CCN3CCOCC3)n(C(c3ccccc3)c3ccccc3)c3ccc(Cl)cc23)cc1 | 0.14 | 0.2 | inhibition at 1 µM (MC9 [1]): 9%; inhibition at 0.11 µM (MC9 [2]): 71%; concentration (Rattus norvegicus [4]): 163 nM; inhibition in vivo at 15 mg/kg (Rattus norvegicus [5]): 23.5%; inhibition at 0.11 µM (MC9 [6]): 69%
C[C@@H]1COC[C@H](C)N1CCS(=O)(=O)NCCc1c(CCOc2ccc(C(=O)O)cc2)c2cc(Cl)ccc2n1C(c1ccccc1)c1ccccc1 | 0.34 | 0.45 | 
O=C(O)c1ccc(OCCc2c(CCNS(=O)(=O)CCn3cncn3)n(C(c3ccccc3)c3ccccc3)c3ccc(Cl)cc23)cc1 | 1.5 | 0.41 | 
O=C(O)c1ccc(OCCc2c(CCNS(=O)(=O)CCN3CCC(O)C3)n(C(c3ccccc3)c3ccccc3)c3ccc(Cl)cc23)cc1 (configuration not stated) | 0.31 | 0.7 | 
O=C(O)c1ccc(OCCc2c(CCNS(=O)(=O)CSc3ccc(Cl)c(Cl)c3)n(C(c3ccccc3)c3ccccc3)c3ccc(Cl)cc23)cc1 | 0.14 | 0.24 | inhibition at 1 µM (MC9 [1]): 33%; inhibition at 0.037 µM (MC9 [10]): 48%; inhibition at 0.037 µM (MC9 [11]): 64%
O=C(O)c1ccc(OCCc2c(CCNS(=O)(=O)CCN3CCOCC3)n(C(c3ccccc3)c3ccccc3)c3ccc(Cl)cc23)cc1 | 0.53 | 0.39 | 
Cc1cccc(C)c1SCS(=O)(=O)NCCc1c(CCOc2ccc(C(=O)O)cc2)c2cc(Cl)ccc2n1C(c1ccccc1)c1ccccc1 | 0.3 | 0.33 | 
O=Cc1ccccc1CS(=O)(=O)NCCc1c(CCCc2ccc(C(=O)O)cc2)c2cc(Cl)ccc2n1C(c1ccccc1)c1ccccc1 | 0.05 | 0.2 | 
O=C(O)c1ccc(OCCc2c(CCNS(=O)(=O)CCN3CCCCC3)n(C(c3ccccc3)c3ccccc3)c3ccc(Cl)cc23)cc1 | 0.14 | 0.36 | 
O=C(O)c1ccc(OCCc2c(CCNS(=O)(=O)CSc3cc(Cl)cc(Cl)c3)n(C(c3ccccc3)c3ccccc3)c3ccc(Cl)cc23)cc1 | 0.14 | 0.2 | 
O=C(O)c1ccc(OCCc2c(CCNS(=O)(=O)CCn3ccnn3)n(C(c3ccccc3)c3ccccc3)c3ccc(Cl)cc23)cc1 | 0.2 | 0.5 | 
CN(C)CC1CCCCN1CCS(=O)(=O)NCCc1c(CCOc2ccc(C(=O)O)cc2)c2cc(Cl)ccc2n1C(c1ccccc1)c1ccccc1 (configuration not stated) | 0.15 | 0.27 | inhibition at 1 µM (MC9 [1]): 13%; inhibition at 0.11 µM (MC9 [2]): 56%; inhibition at 0.11 µM (MC9 [6]): 62%
O=C(O)c1ccc(OCCc2c(CCNS(=O)(=O)CSc3ccc(F)cc3F)n(C(c3ccccc3)c3ccccc3)c3ccc(Cl)cc23)cc1 | 0.03 | 0.14 | inhibition at 1 µM (MC9 [1]): 47%; inhibition at 0.037 µM (MC9 [10]): 77%; inhibition at 0.037 µM (MC9 [11]): 94%
